An excerpt weighted towards active compounds, which were near 2.2% of everything screened.
Cneo AK release: causes C. neoformans cell lysis. adenylate kinase release luminescence, 4 h; normalised: neutral wells 0, clomiphene wells 100. lysis activity, % at 15 µM. hit rate 0.2% among 360,000. AID 651654;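 active means mean lysis activity across replicates of at least 80%, whatever share of replicates individually reach that level; inactive means mean lysis activity below 80%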
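Assay system: log-phase C. neoformans yeast / Quantity: yeast cell density of 5 × 10^6 cells/mL / Medium: fresh YPD growth medium / Compound: single dose / Timing: static 4 h at 37 °C with compound, 1 h detection / Measured by: adenylate kinase release luminescence / Read-out: lysis from increased AK signal / Benchmarks: Clomiphene as positive lysis control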
PglD DTNB: PglD (C. jejuni) enzyme inhibition | purified PglD enzyme, DTNB colorimetric CoA detection | inhibition, % at 12.5 µM | hit rate 0.098% among 360,000; in the data active means inhibition above about 16%, passing the limit was not always enough
CR mimetic SO: yeast age-related superoxide inhibition as caloric restriction mimetic. hit rate 0.18% among 330,000. S. cerevisiae aged cells, superoxide DHE fluorescence; active compounds read low. superoxide response (% of plate mean), % at 10 µM;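 active means superoxide response under a set limit, about three screen SD below normal, cut at about 65% in these data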;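 further: yeast aged for seven days with compound at 30 °C before DHE staining; 100% = average MFI of all compound-treated wells on the plate with controls excluded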
SUMO Mot1 rescue: blocks SUMOylation pathway, rescuing yeast Mot1-301 growth | S. cerevisiae Mot1-301 growth rescue, ATP luminescence, 38.5C; percent above DMSO median, 100 means doubled | hit rate 1% among 320,000 | growth rescue, % at 18.8 µM;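 active means every valid replicate shows activation above 250% relative to neutral control wells; inactive means the rest, any valid replicate at or below 250%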;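 further: OY570 slx delta 5 strain wells were the positive control but not used for scaling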
rRNA inh HTS: selective bacterial rRNA inhibition in E. coli. E. coli WT GFP vs humanized-ribosome RFP mutants, fluorescence, 24 h; active compounds read low; DMSO median 0, no signal -100. GFP signal change (wild-type ribosome), % (concentration not given with the values). hit rate 1.6% among 350,000. AID 720706;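 active means significant combined selectivity score with lowered wild-type GFP, culture density cut under 30%, mutant RFP and density less affected; inactive means any of these conditions unmet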
An asterisk follows results filed as active; x = no result given.

SMILES	Cneo AK release	PglD DTNB	CR mimetic SO	SUMO Mot1 rescue	rRNA inh HTS
CO[C@@H]1CN(C)C(=O)c2ccc(NC(=O)NC(C)C)cc2OC[C@H](C)N(C(=O)CC2CC2)C[C@@H]1C	-2	3	x	x	1
O=C(C[C@@H]1C[C@@H]2c3cc(NC(=O)NC4CCCC4)ccc3O[C@@H]2[C@H](CO)O1)NCc1ccccc1	x	x	x	x	-1
COc1ccc(NC(=O)CSCC(=O)Nc2ccc(C)c(S(=O)(=O)N3CCCCCC3)c2)cc1	0	1	91	-9	-35*
Cc1ccc(-c2nnc(N3CCN(C(=O)COc4cccc(C)c4)CC3)c3ccccc23)cc1	x	x	91	2	-33*
CCOC(=O)CSc1nc2cc(S(=O)(=O)N3CCOCC3)ccc2n1CC	3	-1	93	1	-5
CC(C)n1c(O)c(N=Nc2ccc(Cl)c(C(=O)O)c2)c2ccccc21	0	-13	101	15	-18*
COc1ccc(NC(=O)N(C)C[C@H]2OCCCC[C@H](C)Oc3ccc(NS(=O)(=O)c4ccc(F)cc4)cc3C(=O)N([C@@H](C)CO)C[C@@H]2C)cc1	-12	-3	x	x	-1
Fc1ccc2cc(-c3ccsc3)ncc2c1	-1	-1	77	282*	7
Cc1ccc(SCCNC(=O)/C=C/c2ccccc2Cl)cc1	0	-1	81	29	-24*
NNc1nc2c(-c3ccc(Cl)cc3)nnn2c2ccccc12	-1	0	99	0	-22
CC(C)CC#Cc1cnc2c(c1)C(=O)N([C@H](C)CO)C[C@H](C)[C@H](CN(C)C(=O)C1CCOCC1)O2	3	-1	x	x	5
O=C(Cn1nc(C(F)F)cc1C(F)F)NNC(=S)Nc1ccc([N+](=O)[O-])cc1	x	x	111	1	-18*
CCCn1c(SCC(=O)Nc2ccc(OCC)cc2)nnc1C(C)C	1	-2	116	344*	x
Fc1cnc(Cl)nc1N1CCN(c2ccccc2)CC1	x	x	99	-5	-23*
CCCNC(=O)N1[C@@H](CO)[C@@H](c2ccc(-c3ccccc3)cc2)[C@@H]1CNC(C)=O	88*	4	x	x	-6
Cc1nn(C)cc1CNC(=O)Nc1cccc(Cl)c1	1	-5	97	348*	x
COc1ccc(OCC(=O)N2c3ccccc3CC2C)c([N+](=O)[O-])c1 (stereo not given)	-1	0	99	-15	-24*
O=C(OCc1cn([C@H]2C[C@H](c3ccc(Cl)cc3)N(Cc3cccs3)C[C@@H]2O)nn1)c1ccccc1	-1	-1	x	x	-5.0*
C[C@@H]1CN([C@H](C)CO)C(=O)c2cc(NC(=O)Cc3ccccc3)ccc2O[C@@H]1CN(C)Cc1ccc(-c2ccccc2)cc1	x	x	x	x	1
CC(C)(C)c1ccc(-n2ncc3c2CCCC3NC(=O)c2cnccn2)cc1 (stereo not given)	4	1	98	1	1
O=C(Cc1ccccc1)N1C[C@H]2[C@@H](c3ccccc31)[C@@H](CO)N2C(=O)C1CC1	-5	2	x	x	4
O=C(NN=Cc1ccc(O)cc1)C(=O)NN=Cc1ccc(O)cc1	-1	1	x	x	1
C[C@H](CO)N1C[C@H](C)[C@H](CN(C)Cc2ccc(Cl)c(Cl)c2)Oc2ccc(NS(=O)(=O)c3cccs3)cc2C1=O	5	1	x	x	-8
COc1cccc2sc(N(CCCN(C)C)C(=O)c3ccc(S(=O)(=O)N4CCc5ccccc5C4)cc3)nc12	1	4	92	-1	-57
O=C(C[C@H]1CC[C@@H]2[C@H](COC[C@@H](O)CN2Cc2nccs2)O1)NCc1ccc(F)cc1	0	-2	x	x	3
SMILES	Cneo AK release	PglD DTNB	CR mimetic SO	SUMO Mot1 rescue	rRNA inh HTS
CCC(CO)Oc1cc(NC(=O)c2ccccc2C)c2ncn(C(C)C)c2c1 (stereo not given)	-15	0	105	-12	-16
Nc1nn(-c2ccccc2)c(N)c1N=Nc1ccccc1	-1	-17	71	2	x
O=C(NCc1ccco1)c1nc2ccccc2s1	-7	-3	107	28	x
O=S(=O)(Cc1ccccc1)N1CCCCN2[C@H](CO)[C@@H](c3ccc(C#Cc4ccccc4)cc3)[C@@H]2C1	2	1	x	x	6
O=C(Nc1cc(Br)ccc1O)C1CC(c2c(F)cccc2Cl)=NO1 (stereo not given)	-4	-5	106	-7	-36*
C/C(N)=C(/C#N)C(=O)COC(=O)c1ccccc1O	x	x	93	-1	x
COCC(=O)N1CC(=O)N2[C@H](CO)[C@@H](c3ccc(C#Cc4cccc(OC)c4)cc3)[C@@H]2C1	x	x	x	x	-1
NC(=O)COc1ccc(Nc2nnc(-c3ccc(O)cc3)c3ccccc23)cc1	1	2	90	-23	-25*
Cc1ccc(S(=O)(=O)N[C@@H]2CC[C@@H](CC(=O)NCCN3CCCCC3)O[C@@H]2CO)cc1	-5	3	x	x	2
O=C(O)[C@H](Cc1ccccc1)NC(=O)C(c1ccccc1)(c1ccccc1)c1ccccc1	-6	0	104	-13	-23*
c1ccc(C(c2nnnn2C2CCCC2)N2CCCCCC2)nc1 (stereo not given)	2	1	99	0	x
C[C@H]1CN([C@@H](C)CO)C(=O)Cc2cc(NC(=O)Nc3cccc4ccccc34)ccc2O[C@H]1CN(C)Cc1ccccc1	-1	-3	x	x	-3
CC(C)NC(=O)Nc1ccc2c(c1)C(=O)N([C@H](C)CO)C[C@H](C)[C@@H](CN(C)C(=O)NC(C)C)OCCCC[C@H](C)O2	113*	0	x	x	4
CCCNC(=O)Nc1ccc2c(c1)C(=O)N(C)C[C@H](OC)[C@@H](C)CN(C(=O)CC)[C@@H](C)CO2	99*	2	x	x	4
Cc1ccc(C)c(OCC(=O)NNC(=O)c2ccc(NC(=O)C3CC3)cc2)c1	-2	2	114	-6	-37*
CCN(c1ccc(OC)cc1)S(=O)(=O)c1cc(-c2cc(C)no2)ccc1C(C)C	x	x	81	-17	-3
OC(c1ccccc1)C1CN(Cc2ccccc2)CCC1(O)c1ccccc1 (stereo not given)	2	4	109	-1	2
COc1cc(C(=O)COC(=O)CNC(=O)C2CCCCC2)cc(OC)c1OC	0	-2	98	270*	x
C[C@H](CO)N1C[C@H](C)[C@@H](CN(C)Cc2ccccc2F)Oc2ncc(C3=CCCC3)cc2C1=O	0	0	x	x	-3
CCCCCCCCC(=O)NNC(=O)c1c(O)c2ccccc2n(CCC)c1=O	x	x	88	312*	-6
O=C(C[n+]1cc(-c2ccc(Cl)c(Cl)c2)n2c1CCC2)OCc1ccccc1	1	2	104	6	-14*
C[C@H](CO)N1C[C@H](C)[C@H](CN(C)S(=O)(=O)c2ccc(Cl)cc2)Oc2c(NS(=O)(=O)c3cccs3)cccc2C1=O	1	-1	x	x	x
CCOC(=O)c1sc(NC(C)=O)nc1C	-4	-3	105	0	0
COc1cc(C)ccc1S(=O)(=O)N1CCN(C23CC4CC(CC(C4)C2)C3)CC1	-7	-1	88	74	-32*
Cc1ccc(NC(=O)c2cc([N+](=O)[O-])ccc2N2CCOCC2)cc1S(=O)(=O)N1CCOCC1	4	-1	95	7	-10
Cc1ccc(SCC(=O)Nc2ccccc2N2CCOCC2)cc1	1	5	100	19	-28*
COc1ccc(NC(=O)Nc2ccc3c(c2)C(=O)N([C@@H](C)CO)C[C@@H](C)[C@@H](CN(C)S(=O)(=O)c2cn(C)cn2)OCCCC[C@@H](C)O3)cc1	2	-1	x	x	-2
CCn1c(CCCOc2ccc(Cl)cc2Cl)n[nH]c1=S	15	1	90	5	-34*
O=C(Nc1cccc(S(=O)(=O)N2CCCCC2)c1)c1ccc([N+](=O)[O-])o1	6	-7	117	41	-28*

Bioassay records from PubChem.
